# Assay results gathered from unrelated publications.
# Protocols differ between the studies behind these lines.
# Target: Fibroblast growth factor receptor 1 (FGFR1, Homo sapiens, UniProt P11362)
SMILES,assay,conditions,remaining binding [%]
O=C(O)[C@H]1[C@H](Cn2nnc3ccccc3c2=O)CC[C@@H]1C(=O)c1ccc(OCCC2CCOCC2)cc1,"cell-free assay, competition with immobilised ligand",1 µM,98
O=C(c1ccc(Nc2nccc(-c3cc4ccccc4s3)n2)cc1)N1CCC(N2CCCC2)CC1,"binding, competition with immobilised ligand",1 µM,88
COc1ncc2cc3ccccc3nc2c1C#N,"cell-free assay, competition with immobilised ligand",5 µM,73
CN(CCCC(F)(F)F)c1nccc(-c2cnn3ncccc23)n1,binding,1 µM,46
CC1=C(C#N)[C@@H](c2ccc3[nH]nc(C)c3c2)C(C#N)=C(c2ccc(Cl)cc2)N1,"cell-free assay, competition with immobilised ligand",1 µM,86.6
FC(F)(F)Oc1cccc(-c2cnc3ccc(-c4ccncc4)nn23)c1,"cell-free assay, competition with immobilised ligand",5 µM,72
N[C@@H]1CCN(c2nccc(-c3cnn4ncccc34)n2)C1,binding,1 µM,96
Cc1nc(C2CCN(C(=O)c3ccc(OC(F)(F)F)cc3N)CC2)c2ncc(N3CCN(C)CC3)cc2n1,"cell-free assay, competition with immobilised ligand",1 µM,100
O=C(NCCCN1CCOCC1)c1ccc(Nc2ncc(Cl)c(-c3ccc(Cl)s3)n2)cc1,"binding, competition with immobilised ligand",1 µM,27
CNC(=O)[C@@H]1CC[C@@H](n2c(-c3ccc4cnccc4c3)nc3ccc(C(=O)NCc4cccc(C(N)=O)c4)cc32)C1,"binding, competition with immobilised ligand",1 µM,90
CS(=O)(=O)NCC[C@H](NC(=O)c1cncc2c1cnn2-c1ccc(F)cc1)c1ccnc(S(C)(=O)=O)c1,"cell-free assay, competition with immobilised ligand",1 µM,87
CCN1CCN(Cc2ccc(C(=O)Nc3ccc(C)c(Oc4ccc5c(c4)CC(=O)N5)c3)cc2C(F)(F)F)CC1,"binding, competition with immobilised ligand",1 µM,78
COc1ccnn2ncc(-c3ccnc(N(C)C)n3)c12,binding,1 µM,86
O=C(O)c1cc(-c2ccc(C3CCNCC3)cc2)c2ccc(-c3ccc(C(F)(F)F)cc3)cc2c1,"cell-free assay, competition with immobilised ligand",1 µM,100
C[C@@H]1CCN(c2nccc(-c3cnn4ncccc34)n2)C1,binding,1 µM,100
O=C(c1ccc(Nc2ncc(Cl)c(-c3ccc(Cl)s3)n2)cc1)N1CCC(N2CCCC2)CC1,"binding, competition with immobilised ligand",1 µM,12
CC1CCCN1c1nccc(-c2cnn3ncccc23)n1 (stereo not shown),binding,1 µM,100
O=C(NCC1CCOCC1)c1n[nH]cc1NC(=O)c1c(F)cccc1F,"binding, competition with immobilised ligand",1 µM,100
O=C1CCc2cc(Nc3cc(OC4CCOCC4)c([N+](=O)[O-])cc3Cl)ccc2N1,"cell-free assay, competition with immobilised ligand",1 µM,93
F[C@@H]1CCN(c2nccc(-c3cnn4ncccc34)n2)C1,binding,1 µM,87
C[C@H](NC(=O)c1cnc2n1[C@](C)(Cc1ccc(C#N)cc1)C(=O)N2c1cc(Cl)c(F)c(Cl)c1)C(=O)NC1(c2ccccn2)CC1,"cell-free assay, competition with immobilised ligand",1 µM,100
Nc1ncc2c(n1)-c1c([nH]c3ccc(C#CC4CC4)cc13)CCCC2,"binding, competition with immobilised ligand",1 µM,79
